# Assay results taken from ChEMBL document CHEMBL1141084, “Analogues of thiolactomycin as potential antimalarial agents” (J Med Chem, 2005).
# Columns and labels:
# Trypanosoma cruzi = test: Inhibitory concentration against Trypanosoma cruzi [Tulahuen strain C2C4] in rat skeletal myoblasts upon incubation at 37 degrees C for 4 days in 5% CO2; type: functional, organism-based
# Plasmodium falciparum = test: In vitro inhibitory concentration against chloroquine-resistant, pyrimethamine-resistant Plasmodium falciparum K1; type: functional, organism-based
# [1] = target: T1, Beta-ketoacyl-ACP-synthase III (Plasmodium falciparum) (UniProt O77078); test: Percent inhibition of Plasmodium falciparum beta-Ketoacyl-acyl carrier protein synthase III activity (MBP-pfKASIII) expressed in E. coli cells using [1-14C]acetyl-CoA as radioligand upon incubation at 37 degrees C for 15 minutes with compound dissolved in 2% DMSO at 100 uM
# T1 sequence (whole entry): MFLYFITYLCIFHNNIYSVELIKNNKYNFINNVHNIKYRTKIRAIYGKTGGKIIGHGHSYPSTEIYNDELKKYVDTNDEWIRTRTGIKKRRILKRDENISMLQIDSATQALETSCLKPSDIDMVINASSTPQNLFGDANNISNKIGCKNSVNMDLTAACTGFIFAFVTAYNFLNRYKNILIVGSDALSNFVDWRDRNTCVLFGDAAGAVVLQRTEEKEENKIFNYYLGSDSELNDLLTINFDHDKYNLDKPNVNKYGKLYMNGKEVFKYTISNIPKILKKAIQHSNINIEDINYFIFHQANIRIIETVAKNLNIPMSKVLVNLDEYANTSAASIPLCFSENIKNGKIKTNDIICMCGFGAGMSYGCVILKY
# [2] = tested on: Trypanosoma brucei rhodesiense; test: Inhibitory concentration against Trypanosoma brucei rhodesiense STIB 900 upon incubation at 37 degrees C in 5% CO2 for 72 hours; type: functional, organism-based
# Leishmania donovani = test: Inhibitory concentration against amastigotes of Leishmania donovani strain MHOM/ET/67/L82 upon incubation at 37 degrees C for 72 hours using alamar blue
# [3] = target: T1, Beta-ketoacyl-ACP-synthase III (Plasmodium falciparum); test: Percent inhibition of recombinant Plasmodium falciparum beta-Ketoacyl-acyl carrier protein synthase III activity (MBP-pfKASIII) expressed in E. coli cells using [1-14C]acetyl-CoA as radioligand upon incubation at 37 degrees C for 15 minutes with compound dissolved in 2% DMSO at 10 uM; NA = no activity
# How it was run: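 MBP-fused pfKASIII from E. coli BL21(DE3) codon+RIL, amylose-purified, 500 ng per reaction. Buffer: 100 mM NaH2PO4 pH 6.6, with 25 µM E. coli ACP prereduced with 1 mM β-mercaptoethanol (37 °C, 30 min), 1 µg E. coli FabD, 65 µM malonyl-CoA and 45 µM [1-14C]acetyl-CoA. 2% DMSO final; 37 °C, 15 min. Read-out: filter disks, TCA-washed, scintillation-counted.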
compound,measurement,setting,value
CCCCCCCCCCC1(CC)SC(O)=C(C)C1=O (stereo not drawn),IC50,"Trypanosoma cruzi; Trypanosoma cruzi, 96 h",72 µM
same,IC50,Plasmodium falciparum; Plasmodium falciparum,65 µM
same,inhibition,[1],15%
same,IC50,"[2]; Trypanosoma brucei, 72 h",153 µM
CCCCCCCCCCC1(C)OC(O)=C(CC)C1=O (stereo not drawn),IC50,"Trypanosoma cruzi; Trypanosoma cruzi, 96 h",146 µM
same,IC50,Plasmodium falciparum; Plasmodium falciparum,94 µM
same,IC50,"[2]; Trypanosoma brucei, 72 h",62 µM
CCCCCCC1(C)SC(O)=C(CC)C1=O (stereo not drawn),IC50,"Trypanosoma cruzi; Trypanosoma cruzi, 96 h",195 µM
same,IC50,Plasmodium falciparum; Plasmodium falciparum,61 µM
same,inhibition,[1],5%
same,IC50,"[2]; Trypanosoma brucei, 72 h",71 µM
CCCCCCCCCCC1(C)SC(O)=C(CC)C1=O (stereo not drawn),IC50,"Trypanosoma cruzi; Trypanosoma cruzi, 96 h",54 µM
same,IC50,Plasmodium falciparum; Plasmodium falciparum,15 µM
same,inhibition,[1],40%
same,IC50,"[2]; Trypanosoma brucei, 72 h",97 µM
CCCCCCCCCCC1(C)SC(O)=C(CCCC)C1=O (stereo not drawn),IC50,"Trypanosoma cruzi; Trypanosoma cruzi, 96 h",77 µM
same,IC50,Plasmodium falciparum; Plasmodium falciparum,71 µM
same,inhibition,[1],60%
same,IC50,"[2]; Trypanosoma brucei, 72 h",8 µM
CC(C)=CCC1(C)SC(O)=C(C)C1=O (stereo in doubt; 1a),IC50,Trypanosoma cruzi,> 142 µM
same,IC50,Leishmania donovani,56 µM
same,IC50,Plasmodium falciparum,> 95 µM
same,inhibition,[1],30%
same,IC50,[2],182 µM
CC(C)=CCC/C(C)=C/CC1(C)SC(O)=C(C)C1=O (stereo not drawn),IC50,"Trypanosoma cruzi; Trypanosoma cruzi, 96 h",68 µM
same,IC50,Plasmodium falciparum; Plasmodium falciparum,40 µM
same,inhibition,[1],45%
same,IC50,"[2]; Trypanosoma brucei, 72 h",190 µM
CCC1=C(O)SC(C)C1=O (stereo not drawn),IC50,"Trypanosoma cruzi; Trypanosoma cruzi, 96 h",568 µM
same,inhibition,[3],No activity
same,IC50,Plasmodium falciparum; Plasmodium falciparum,233 µM
same,IC50,"[2]; Trypanosoma brucei, 72 h",357 µM
CCCC1(C/C=C(/C)CCC=C(C)C)C(=O)SC(C)C1=O (stereo not drawn),IC50,"Trypanosoma cruzi; Trypanosoma cruzi, 96 h",21 µM
same,IC50,Leishmania donovani,12 µM
same,IC50,Plasmodium falciparum; Plasmodium falciparum,9 µM
same,inhibition,[1],90%
same,IC50,"[2]; Trypanosoma brucei, 72 h",55 µM
CCCCCCC1(C)SC(O)=C(C)C1=O (stereo not drawn),IC50,"Trypanosoma cruzi; Trypanosoma cruzi, 96 h",127 µM
same,IC50,Plasmodium falciparum; Plasmodium falciparum,139 µM
same,inhibition,[1],10%
same,IC50,"[2]; Trypanosoma brucei, 72 h",112 µM
CCCC1=C(OC)C(C)SC1=O (stereo not drawn),IC50,"Trypanosoma cruzi; Trypanosoma cruzi, 96 h",359 µM
same,IC50,Leishmania donovani,100 µM
same,inhibition,[3],No activity
same,IC50,Plasmodium falciparum; Plasmodium falciparum,45 µM
same,IC50,"[2]; Trypanosoma brucei, 72 h",9 µM
CCCCCCCCCCC1(C)OC(O)=C(CCCC)C1=O (stereo not drawn),IC50,"Trypanosoma cruzi; Trypanosoma cruzi, 96 h",70 µM
same,IC50,Plasmodium falciparum; Plasmodium falciparum,> 15 µM
same,inhibition,[1],60%
same,IC50,"[2]; Trypanosoma brucei, 72 h",13 µM
CCC1=C(O)OC(C)C1=O (stereo not drawn),IC50,"Trypanosoma cruzi; Trypanosoma cruzi, 96 h",> 633 µM
same,IC50,Plasmodium falciparum; Plasmodium falciparum,> 351 µM
same,IC50,"[2]; Trypanosoma brucei, 72 h",> 633 µM
CCCCCCCCCCCCCCCCC1(CC)SC(O)=C(C)C1=O (stereo not drawn),IC50,"Trypanosoma cruzi; Trypanosoma cruzi, 96 h",49 µM
same,IC50,Plasmodium falciparum; Plasmodium falciparum,35 µM
same,inhibition,[1],40%
same,IC50,"[2]; Trypanosoma brucei, 72 h",130 µM
CCCCCCCCCCC1(C)SC(O)=C(C)C1=O (stereo not drawn),IC50,"Trypanosoma cruzi; Trypanosoma cruzi, 96 h",68 µM
same,IC50,Plasmodium falciparum; Plasmodium falciparum,36 µM
same,inhibition,[1],30%
same,IC50,"[2]; Trypanosoma brucei, 72 h",171 µM
CCCC1=C(O)C(C)(CCCCCCO)SC1=O (stereo not drawn),IC50,"Trypanosoma cruzi; Trypanosoma cruzi, 96 h",64 µM
same,IC50,Leishmania donovani,88 µM
same,inhibition,[3],No activity
same,IC50,Plasmodium falciparum; Plasmodium falciparum,157 µM
same,IC50,"[2]; Trypanosoma brucei, 72 h",64 µM
CCCCCCCCCCC1(C)SC(=O)C(CCC)=C1OCc1ccccc1 (stereo not drawn),IC50,"Trypanosoma cruzi; Trypanosoma cruzi, 96 h",13 µM
same,IC50,Leishmania donovani,> 74 µM
same,inhibition,[3],No activity
same,IC50,Plasmodium falciparum; Plasmodium falciparum,4 µM
same,IC50,"[2]; Trypanosoma brucei, 72 h",> 223 µM
CCCCCCCCCCC1(C)SC(O)=C(CCC)C1=O (stereo not drawn),IC50,"Trypanosoma cruzi; Trypanosoma cruzi, 96 h",56 µM
same,IC50,Plasmodium falciparum; Plasmodium falciparum,10 µM
same,inhibition,[1],55%
same,IC50,"[2]; Trypanosoma brucei, 72 h",21 µM
CCCCCCCCCCC1(C)SC(=O)C(CCC)=C1OCCCCCCO (stereo not drawn),IC50,"Trypanosoma cruzi; Trypanosoma cruzi, 96 h",64 µM
same,IC50,Leishmania donovani,36 µM
same,IC50,Plasmodium falciparum; Plasmodium falciparum,31 µM
same,inhibition,[1],5%
same,IC50,"[2]; Trypanosoma brucei, 72 h",64 µM
C=CCC1(C)C(=O)SC(C)(CCCCCCCCCC)C1=O (stereo not drawn),IC50,"Trypanosoma cruzi; Trypanosoma cruzi, 96 h",55 µM
same,IC50,Plasmodium falciparum; Plasmodium falciparum,26 µM
same,inhibition,[1],5%
same,IC50,"[2]; Trypanosoma brucei, 72 h",157 µM
C=CCC1(C)C(=O)SC(C)C1=O (stereo not drawn),IC50,"Trypanosoma cruzi; Trypanosoma cruzi, 96 h",> 488 µM
same,inhibition,[3],No activity
same,IC50,Plasmodium falciparum; Plasmodium falciparum,62 µM
same,IC50,"[2]; Trypanosoma brucei, 72 h",79 µM
